Source: PubChem BioAssay
IDH1 mut inh = inhibitors of human IDH1 R132H; O75874; IDH1 R132H reductase, diaphorase/resazurin fluorescence, 60 min; inhibition, % at 10 µM; hit rate 0.18% among 70,000; AID 624101; in the data active = inhibition above about 34%; inconclusive = no clear call, values can overlap the other calls; inactive = below about 11%;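 note: 0% = DMSO and 100% = no enzyme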
T cruzi growth-1 = blocks T. cruzi growth in NIH3T3 culture | AID 624255 | T. cruzi beta-gal in NIH3T3, GalScreen luminescence, 90 h | hit rate 5.9% among 77,000 | inhibition, % at 8.34 µM;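 active = mean inhibition above about 93%, with at least 55% of replicates each passing it, limit read from the data, passing the limit was not always enough; inconclusive = only one of those two conditions holds; inactive = neither condition holds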
GASC1 inh = inhibitors of human demethylase GASC-1 KDM4C; Q9H3R0; GST-KDM4C 2-372, H3K9me3 peptide, LANCE TR-FRET; inhibition, % at 12.5 µM; hit rate 0.15% among 96,000; AID 720574;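 active = mean replicate inhibition above about 25%, with at least 55% of replicates also reaching it, limit read from the data, passing the limit was not always enough; inconclusive = only one of those two conditions met; inactive = neither condition met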
Target sequence (Q9H3R0 2-372 limits assumed): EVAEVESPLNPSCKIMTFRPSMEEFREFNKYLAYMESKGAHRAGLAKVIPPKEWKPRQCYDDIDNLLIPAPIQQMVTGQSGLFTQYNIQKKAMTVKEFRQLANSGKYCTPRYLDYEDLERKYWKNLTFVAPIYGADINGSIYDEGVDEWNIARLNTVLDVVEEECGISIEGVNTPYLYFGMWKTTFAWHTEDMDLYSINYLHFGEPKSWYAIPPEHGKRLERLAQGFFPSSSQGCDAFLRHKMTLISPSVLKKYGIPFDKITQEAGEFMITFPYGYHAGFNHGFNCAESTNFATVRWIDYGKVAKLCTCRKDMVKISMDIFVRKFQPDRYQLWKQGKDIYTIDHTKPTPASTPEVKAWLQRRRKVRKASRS
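Test system: N-terminal GST-fused human GASC-1 (KDM4C) fragment, residues 2-372; quantity: GASC-1 enzyme at 10 nM final in reaction; dosing: single dose; schedule: 30 min demethylation and 1 h detection at room temperature; signal: LANCE TR-FRET, excitation 340 nm, emissions 618 and 671 nm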
Pf Dd2 growth = inhibitors of Plasmodium falciparum Dd2 growth. P. falciparum Dd2 growth, SYBR Green, 72 h; stronger effect = lower value. activity change, % at 10 µM. hit rate 2.3% among 94,000. AID 1159554; in the data active = activity change below about -80%; inconclusive = no clear call, values can overlap the other calls
T cruzi growth-2 = Trypanosoma cruzi proliferation inhibition; shares compounds with T cruzi growth-1; T. cruzi beta-gal in NIH3T3, GalScreen luminescence, 90 h; inhibition, % at 8.35 µM; hit rate 72% among 5,600; AID 651739;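 active = mean replicate inhibition above about 95% and at least 55% of replicates individually reaching it, limit read from the data; inconclusive = only one of the two criteria is met; inactive = neither criterion is met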
T cruzi growth-3 = blocks T. cruzi growth in NIH3T3 host cells | inhibition, % at 2.09 µM | hit rate 21% among 5,600 | AID 651740 | shares compounds with T cruzi growth-1 | T. cruzi beta-gal in NIH3T3, GalScreen luminescence, 90 h;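 active = mean inhibition above about 95%, with at least 55% of replicates also reaching it, limit read from the data; inconclusive = meets just one of the two conditions; inactive = meets neither condition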;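 note: plate controls were neutral control median for no effect and positive control median for full effect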
3T3 cytotox = kills mouse NIH/3T3 fibroblasts; cytotoxicity (signal decrease), % at 8.35 µM; NIH/3T3 viability, CellTiter-Glo ATP luminescence, 90 h; shares compounds with T cruzi growth-1; hit rate 14% among 5,600;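 active = mean signal decrease across replicates above about 35% based on untreated-well scatter, with enough replicates individually passing, limit read from the data; inconclusive = no rule stated though some were filed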;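 note: 0% = median of neutral control wells and 100% = median of positive control wells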
3T3 cytotox 2 = NIH/3T3 (mouse) viability loss. shares compounds with T cruzi growth-1. hit rate 56% among 5,600. inhibition, % at 24.9 µM. NIH/3T3 viability, CellTiter-Glo ATP luminescence, 90 h. AID 651744;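 active = mean loss of cell viability signal at or above a set limit, and enough replicates individually reaching it; inconclusive = meets only the mean limit or only the replicate share; inactive = meets neither condition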;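 note: 0% = median of neutral control wells and 100% = median of positive control wells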
The depositor's hits bear a star; ? = inconclusive; . = no result shown; ! = not active in a repeat. This is a sample that favours compounds with a hit; in the whole collection about 5.9% have one here.

SMILES	IDH1 mut inh	T cruzi growth-1	GASC1 inh	Pf Dd2 growth	T cruzi growth-2	T cruzi growth-3	3T3 cytotox	3T3 cytotox 2
C[C@@H]1CN([C@@H](C)CO)S(=O)(=O)c2ccc(/C=C/c3ccccc3)cc2O[C@@H]1CN(C)Cc1cncnc1	-4	108*	-3	-3	?	89	58*	70*
C[C@@H]1CCCCO[C@H](CN(C)S(=O)(=O)c2ccc(Cl)cc2)[C@@H](C)CN([C@@H](C)CO)C(=O)c2cc(NC(=O)Nc3ccc(C(F)(F)F)cc3)ccc2O1	.	?	3	-88*	106*	110*	28	34*
C[C@H](CO)N1C[C@H](C)[C@@H](CN(C)Cc2ccc(-c3ccccc3)cc2)Oc2ccc(NC(=O)C3CC3)cc2CC1=O	1	105*	-2	-19	106*	77	10	105*
C[C@@H]1CCCCO[C@H](CN(C)C(=O)Nc2cccc3ccccc23)[C@@H](C)CN([C@H](C)CO)C(=O)c2cc(NC(=O)Cc3ccccc3)ccc2O1	0	23	-2	-39	.	.	.	.
COc1cccc(-c2ccc3c(c2)O[C@H](CN(C)C(=O)C2CCCCC2)[C@H](C)CN([C@@H](C)CO)S3(=O)=O)c1	.	117*	-1	-3	103*	88	23	89*
C=CC(C)(CC/C=C(\C)C(O)CC=C(C)C)OC1OC(CO)C(O)C(O)C1O (stereo not given)	0	.	.	.	.	.	.	.
O=S(=O)(c1ccccc1F)N1CCCCN2[C@H](CO)[C@H](c3ccc(-c4cccnc4)cc3)[C@H]2C1	.	?	0	-3	91	12	8	?
O=C(Nc1ccc(F)cc1)N1CCCCN2[C@H](CO)[C@@H](c3ccc(-c4ccccc4F)cc3)[C@H]2C1	.	104*	.	-53	97*	?	58*	105*
C[C@H](CO)N1C[C@H](C)[C@H](CN(C)Cc2ccccc2)OCCCC[C@H](C)Oc2ccc(NS(=O)(=O)c3ccc(F)cc3)cc2C1=O	.	?	59*	-37	113*	78	11	92*
COc1ccc(-c2cnc3c(c2)C(=O)N([C@H](C)CO)C[C@H](C)[C@@H](CN(C)C(=O)CN(C)C)O3)cc1	4	105*	17	-7	36	3	23	2
Cn1c(=O)c2c(nc(NCc3cccnc3)n2Cc2ccc(Cl)cc2Cl)n(C)c1=O	0	.	.	.	.	.	.	.
COc1ccccc1-c1ccc2c(c1)O[C@H](CN(C)S(=O)(=O)c1ccc(C)cc1)[C@@H](C)CN([C@@H](C)CO)S2(=O)=O	4	126*	-2	-74	104*	66	39*	36*
O=C(C[C@@H]1CC[C@@H]2[C@H](COC[C@@H](O)CN2C(=O)Nc2ccc(Cl)c(Cl)c2)O1)NCc1ccc(Cl)cc1	.	84	-1	8	.	.	.	.
C[C@@H]1CN([C@@H](C)CO)S(=O)(=O)c2ccc(Br)cc2O[C@H]1CN(C)Cc1ccccc1F	.	.	-3	-16	.	.	.	.
COCC(=O)N1[C@H](CO)[C@H](c2ccc(C#CCC3CCCC3)cc2)[C@@H]1C#N	0	89	-1	-28	.	.	.	.
COc1cccc(-c2ccc3c(c2)O[C@H](CN(C)C(=O)C2CC2)[C@H](C)CN([C@H](C)CO)S3(=O)=O)c1	.	80	2	7	.	.	.	.
Cc1noc(C)c1S(=O)(=O)Nc1ccc2c(c1)C(=O)N([C@@H](C)CO)C[C@H](C)[C@@H](CN(C)Cc1ccc(C(F)(F)F)cc1)OCCCC[C@H](C)O2	.	103*	-1	-8	104*	74	-5	104*
Cc1ccsc1C1C(C(=O)c2ccco2)C(=O)C(=O)N1Cc1ccco1 (stereo not given)	3	.	.	.	.	.	.	.
COc1ccc(NC(=O)N(C)C[C@@H]2Oc3cc(-c4ccc(C)cc4)ccc3S(=O)(=O)N([C@@H](C)CO)C[C@H]2C)cc1	5	97*	0	-93*	104*	55	-2	23
CCc1ccccc1N(CC(=O)NC)S(C)(=O)=O	0	.	.	.	.	.	.	.
C[C@H](CO)N1C[C@H](C)[C@H](CN(C)C(=O)c2ccncc2)Oc2cc(C3=CCCC3)ccc2S1(=O)=O	10	?	2	-22	99*	62	9	21
C[C@H](CO)N1C[C@H](C)[C@@H](CN(C)Cc2ccc(Oc3ccccc3)cc2)Oc2ccc(NC(=O)Nc3cccc4ccccc34)cc2C1=O	.	117*	-1	-51	99*	78	?	24
COc1ccc2[nH]cc(CCNC(N)=O)c2c1	0	.	.	.	.	.	.	.
CC(C)CC#Cc1ccc2c(c1)O[C@H](CN(C)C(=O)Nc1ccccc1F)[C@H](C)CN([C@H](C)CO)S2(=O)=O	-5	85	-2	-41	.	.	.	.
C[C@H]1CCCCO[C@@H](CN(C)C(=O)NC2CCCCC2)[C@@H](C)CN([C@@H](C)CO)C(=O)c2cc(NC(=O)Nc3ccccc3)ccc2O1	.	110*	-2	-71	111*	9	-18	-4
SMILES	IDH1 mut inh	T cruzi growth-1	GASC1 inh	Pf Dd2 growth	T cruzi growth-2	T cruzi growth-3	3T3 cytotox	3T3 cytotox 2
C[C@@H]1CCCCO[C@H](CN(C)C(=O)c2ccccc2)[C@H](C)CN([C@H](C)CO)C(=O)c2cc(NS(=O)(=O)c3ccc(Cl)cc3)ccc2O1	0	57	0	-21	.	.	.	.
CS(=O)(=O)N(CC(=O)O)c1cc(Cl)c(Cl)cc1Cl	0	.	.	.	.	.	.	.
C[C@@H]1CN([C@H](C)CO)C(=O)Cc2cc(NC(=O)Nc3ccc(F)cc3)ccc2O[C@@H]1CN(C)CC1CCCCC1	-11	69	1	-33	.	.	.	.
O=C(O)CC(C(=O)Nc1ccc(Cl)cc1)N1CCCCC1 (stereo not given)	0	.	.	.	.	.	.	.
C/C=C/c1ccc2c(c1)O[C@@H](CN(C)S(=O)(=O)c1ccc(C)cc1)[C@@H](C)CN([C@H](C)CO)S2(=O)=O	-1	114*	-3	-16	100*	81	32	67*
N#C[C@@H]1[C@H](c2ccc(C#CC3CCCC3)cc2)[C@@H](CO)N1S(=O)(=O)c1ccccc1	.	97*	-1	-16	96*	107*	13	108*
CCc1cnc(N2[C@H](C#N)[C@H](c3ccc(C4=CCCCC4)cc3)[C@H]2CO)s1	.	93	.	-25	.	.	.	.
CCC(=O)N1CC[C@@H]2[C@H]1c1cc(-c3ccc(F)cc3)ccc1N(C)[C@@H]2CO	.	101*	3	-9	107*	66	8	24*
C[C@@H]1CN([C@@H](C)CO)C(=O)Cc2cc(NC(=O)Cc3ccccc3)ccc2O[C@H]1CN(C)Cc1ccc(C(=O)Nc2ccccc2N)cc1	-1	.	17	-16	.	.	.	.
COc1ccc(C#Cc2cnc3c(c2)C(=O)N([C@@H](C)CO)C[C@@H](C)[C@@H](CN(C)C)O3)cc1	0	74	-1	-58	.	.	.	.
CC(C)C#Cc1ccc([C@@H]2[C@H](CO)N3CCCCN(C(=O)NC(C)C)C[C@@H]23)cc1	.	103*	1	18	101*	89	12	85*
C[C@H](CO)N1C[C@H](C)[C@H](CN(C)C(=O)c2ccc(N3CCN(C)CC3)cc2)OCc2cn(nn2)CCCC1=O	0	?	2	11	-57	-15	-16	-12
C[C@H](CO)N1C[C@H](C)[C@@H](CN(C)C(=O)CC2CC2)Oc2cc(C#CCC3CCCC3)ccc2S1(=O)=O	3	116*	-2	-66	?	102*	31	104*
